Assay outcomes deposited in PubChem BioAssay by several laboratories.
697 NFkB inh = inhibitors of PMA/ionomycin-induced NF-kB reporter, 697 cells, primary screen, B-cell NF-kB inhibitor project, cell-based, luminescence, uHTS | AID 435022, 2010 | inhibition, % at 4 µM | 330,000 tested, 0.33% active | 697 B-cell NF-kB luciferase reporter, 16 h; in the data active = inhibition above about 35%
NR2E3 ag-1 = NR2E3 agonists in two-hybrid cells, primary screen, cell-based, luminescence, CHO-S, Gal4-NCOR/VP16-NR2E3. Photoreceptor-specific nuclear receptor (Homo sapiens), Q9Y5X4. luciferase. inhibition of corepressor binding, % at 3.98 µM. 360,000 tested, 0.35% active. AID 602229, 2012;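 active = inhibition above the mean of all tested compounds plus 3 SD, cut at about 70% in these data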;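 note: higher means lower luciferase signal from less NR2E3 corepressor binding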
Target sequence (Q9Y5X4 whole entry, looked up, the tested form may be a part): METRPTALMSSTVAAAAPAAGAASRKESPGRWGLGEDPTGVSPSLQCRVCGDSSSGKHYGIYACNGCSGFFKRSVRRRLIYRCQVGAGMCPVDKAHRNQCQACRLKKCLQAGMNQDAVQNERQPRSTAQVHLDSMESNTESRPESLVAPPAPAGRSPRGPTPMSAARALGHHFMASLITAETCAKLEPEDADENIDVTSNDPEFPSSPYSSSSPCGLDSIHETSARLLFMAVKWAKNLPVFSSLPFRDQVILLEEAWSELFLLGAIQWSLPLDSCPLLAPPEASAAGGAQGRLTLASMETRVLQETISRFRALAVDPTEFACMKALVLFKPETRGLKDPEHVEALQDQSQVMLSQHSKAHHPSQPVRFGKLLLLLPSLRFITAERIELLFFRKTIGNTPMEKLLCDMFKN
aDG glyco act = activators of alpha-DG glycosylation, primary screen, uHTS, Pro5-aDG cells, AlphaScreen; alpha-DG glycosylation AlphaScreen (IIH6); 0% Pro5, 100% B10-LARGE cell signal; 360,000 tested, 0.22% active; activation, % at 10 µM;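 active = activation of at least 8% versus controls, or a plate z-score of at least 8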;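 note: Pro5 are CHO cells carrying HIG-tagged alpha-DG that lacks glycosylation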
MPTP inh = mitochondrial permeability transition pore inhibitors, primary screen, biochemical, isolated mouse mitochondria, absorbance | Ca2+ swelling absorbance, 30 min | inhibition, % at 10 µM | 360,000 tested, 1.4% active | AID 602449, 2012;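 active = inhibition of 50% or more, scaled per plate between neutral and stimulator controls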
Jurkat NFkB inh = inhibitors of induced NF-kB luciferase reporter, primary screen, TCR NF-kB activation inhibitor project, cell-based, luminescence, uHTS; Jurkat, PMA/ionomycin-induced NF-kB luciferase reporter; inhibition, % at 4 µM; 330,000 tested, 0.53% active; AID 435003, 2010; in the data active = inhibition above about 50%
NR2E3 ag-2 = inhibitors of NR2E3-RetCOR corepressor binding, primary screen, NR2E3 agonist project, biochemical, TR-FRET, GST-NR2E3, biotin-RetCOR; 1536-well; Photoreceptor-specific nuclear receptor (Homo sapiens), Q9Y5X4; inhibition of corepressor binding, % at 4.78 µM; AID 2300, 2010; 320,000 tested, 0.12% active;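 active = percent inhibition above the cutoff of mean plus 3 SD of all tested compounds, set per screening campaign, cut at about 20% in these data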
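Test system: GST-NR2E3 and biotin-RetCOR proteins | Quantity: 1.35 nM GST-tagged NR2E3 final | Medium: Tris pH 7.5 | Also added: 7 nM biotin-RetCOR | Dosing: Compound at 4.8 µM, single dose | Timing: 5 h at 4 °C | Detection: Time-resolved FRET | Read-out basis: Percent inhibition | Benchmarks: Biotin wells as high control, 0.6% DMSO wells as low control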
Rh123 counter = fluorescence retest of MPTP screen hits in isolated mitochondria, single concentration; shares compounds with MPTP inh; membrane potential, Rhodamine 123 fluorescence; inhibition, % at 10 µM; 5,000 tested, 78% active; AID 624504, 2012; in the data active = inhibition above about 22%
MPTP swell DR = mitochondrial permeability transition pore inhibitors, dose response, biochemical, absorbance, uHTS hits | AID 651561, 2012 | isolated mitochondria swelling | IC50, µM | shares compounds with MPTP inh | 780 tested, 58% active; in the data active = IC50 below about 20 µM
MPTP cs DR = fluorescent counter-screen in isolated mitochondria, dose response, counter-screen for MPTP inhibitor project, biochemical, fluorescence, uHTS hits | IC50, µM | shares compounds with MPTP inh | isolated mitochondria counterscreen, fluorescence read-out | 780 tested, 49% active; in the data active = IC50 below about 80 µM
Each line names hits and unclear results; the compound was inactive in the other large screens (follow-up assays come after a bar, where shown). This is a sample that favours compounds with a hit; in the whole collection about 2.4% have one here.

Cc1nc(SCc2nc3cc(Cl)c(F)cc3[nH]2)c2oc3ccccc3c2n1	MPTP inh 63 (no result: NR2E3 ag-2) | Rh123 counter 80
CN(C)CCN(C(=O)/C=C/c1cccs1)c1nc2c(F)cc(F)cc2s1	MPTP inh 102.0 | Rh123 counter inactive
CNCCC=C1c2ccccc2CCc2ccccc21	MPTP inh 86 | Rh123 counter inactive | MPTP swell DR 6 | MPTP cs DR inactive
CSc1nc(Oc2cccc(C(F)(F)F)c2)cc(C(F)(F)F)n1	MPTP inh 55 | Rh123 counter inactive | MPTP swell DR 11 | MPTP cs DR inactive
COc1ccc(/C=C/C(=O)OCC(=O)Nc2ccc(Cl)cn2)cc1	none
Cc1nc(N2CCN(c3ccccc3)CC2)[nH]c(=O)c1C	none
COc1ccc(/C=C2/SC(=O)N(NS(=O)(=O)c3ccccc3)C2=S)cc1OC	none
O=S(=O)(Nc1ccc(Cl)cn1)c1cccs1	none
COc1ccc(C(=O)NC(=S)Nc2ccc3[nH]c(=O)[nH]c3c2)c(OC)c1	none
c1ccc(-c2ccc(OCCCNC3CCCC3)cc2)cc1	MPTP inh 88 | Rh123 counter inactive | MPTP swell DR 5.2 | MPTP cs DR 46
COc1ccc(-n2cc([N+](=O)[O-])c(=O)c3ccc(Cl)cc32)cc1	none
CCOC(=O)C1(Cc2ccccc2)CCN(Cc2cnn(CC)c2)CC1	none
CN(C)c1ccc(CC(=O)N2CCCC(c3cc(C(=O)Nc4ccc(C(C)(C)C)cc4)no3)C2)cc1 (stereo unspecified)	none (no result: 697 NFkB inh, Jurkat NFkB inh, NR2E3 ag-2)
Cc1cc(C(C)(C)C)ccc1OCCCCN1CCCC1	MPTP inh 50.9 | Rh123 counter inactive | MPTP swell DR 6.77 | MPTP cs DR 12.6
CC(C)=CCc1c(O)ccc(C2COc3c(CC=C(C)C)c(O)cc(O)c3C2=O)c1O (stereo unspecified)	none
Cc1[nH]c2ccccc2c1C(=O)COc1ccccc1	none
CC(=O)NC(=S)Nc1sc2c(c1C#N)CCCCC2	MPTP inh 84.2 (no result: 697 NFkB inh, Jurkat NFkB inh, NR2E3 ag-2) | Rh123 counter 76.6
O=C(Nc1cc(S(=O)(=O)Nc2ccccc2Cl)ccc1O)c1ccc(F)cc1F	MPTP inh 59 (no result: NR2E3 ag-2) | Rh123 counter 68
O=C(Nc1cccc(Cl)c1)N(CCCN1CCOCC1)Cc1ccccc1F	MPTP inh 95 | Rh123 counter 95
CCOC(=O)Cc1csc(NC(=O)Nc2ccc(Cl)cc2)n1	MPTP inh 74 | Rh123 counter 77
O=C(O)c1ccc(NC2=C/C(=N/S(=O)(=O)c3cccs3)c3ccccc3C2=O)cc1	none (no result: 697 NFkB inh, Jurkat NFkB inh, NR2E3 ag-2)
COc1cc(COC(=O)c2cnc(C)cn2)c(OC)cc1Br	none
O=C(CNC1CCCCC1)Nc1cccc([N+](=O)[O-])c1	none
Cc1ccc(NC(=O)Nc2ccccc2)cc1[N+](=O)[O-]	MPTP inh 77 | Rh123 counter 101
FC(F)(F)c1cccc(NC(=S)Nc2cccc(NC(=S)Nc3cccc(C(F)(F)F)c3)n2)c1	MPTP inh 90.9 | Rh123 counter 63.8
C[n+]1cccc(/C=N/Nc2nc(Cl)c(C#N)c(Cl)c2Cl)c1	MPTP inh 65 | Rh123 counter 64
Cc1cccc(C)c1NC(=O)C1(C)CN(S(C)(=O)=O)CC(=O)N1Cc1cccs1 (stereo unspecified)	none (no result: 697 NFkB inh, NR2E3 ag-1, Jurkat NFkB inh, NR2E3 ag-2)
CCN1C[C@@H]2[C@@H]3C(=O)N(C)C(=O)[C@@H]3[C@](C)(C1=O)N2C(=O)c1ccc(Cl)cc1	none (no result: 697 NFkB inh, Jurkat NFkB inh, NR2E3 ag-2)
Cc1ccc(NC(=O)c2cc3cccc([N+](=O)[O-])c3[nH]2)cc1	MPTP inh 64.2 | Rh123 counter 61.2
